Ba/F3 V617F tox – reduced viability of JAK2V617F-dependent Ba/F3 cells, primary screen, JAK2V617F inhibitor project, cell-based, Ba/F3 EpoR-JAK2V617F, luminescence | ATP luminescence | inhibition, % at 5.6 µM | 220,000 tested, 1.1% active | AID 1446, 2008;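 active = inhibition above the campaign mean plus 3 SD over all tested compounds, cut at about 24% in these data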;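 note: cytokine-independent growth of Ba/F3 cells driven by EpoR plus mutant JAK2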
bCat nuc transl – modulators of beta-catenin nuclear translocation, primary screen, imaging, HeLa cells, immunofluorescence, high-content. nuclear translocation activity, % at 5 µM. 190,000 tested, 0.3% active. AID 1665, 2009;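 active = nuclear translocation activity above 50% at 5 µM, with a well cell count of 50 or more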;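 note: per-cell ratio of nuclear to cytoplasmic median beta-catenin stain intensity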
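Test system: HeLa cells, endogenous beta-catenin; Compound: single 5 µM dose plus 0.02–20 µM confirmation series; Times: compound exposure 24 h at 37°C; Signal: fluorescence imaging of beta-catenin antibody stain plus DAPI; Read-out: % activation, nuclear-to-cytoplasmic median beta-catenin signal ratio per cell.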
IEC-6 tox – cytotoxicity in IEC-6 intestinal epithelial cells, primary screen, cytotoxicity control for KLF5 inhibitor project, cell-based, luminescence. 290,000 tested, 0.78% active. IEC-6 cytotoxicity, luminescence viability. inhibition, % at 5 µM. AID 1825, 2009
KLF5 inh – KLF5 expression inhibitors, primary screen, DLD-1 cells, luminescence | DLD-1 KLF5 promoter-luciferase reporter | inhibition, % at 5 µM | 290,000 tested, 0.23% active | AID 1700, 2009;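 active = inhibition above a per-plate limit of that plate's mean compound inhibition plus 3 SD, cut at about 60% in these data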;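 note: higher means less KLF5 promoter-driven luciferase light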
MT stabilize HCS – microtubule stabilizers in HeLa cells, primary screen, imaging, high-content imaging. HeLa tubulin immunostaining HCS, 24 h; share of cells brighter than vehicle mean+2SD. % tubulin-high responders, % at 10 µM. 200,000 tested, 0.83% active. AID 2205, 2009;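 active = plate Z-score above 3 for both tubulin-high and condensed-nucleus cell shares, with cell loss under 80%, at 10 µM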;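 note: anti alpha tubulin signal scored within the nucleus-defined area of each cell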
BaF3 tox – parental Ba/F3 cell viability inhibition, counter-screen for JAK2V617F inhibitor project, murine pro-B, CellTiter-Glo luminescence; CellTiter-Glo ATP luminescence; inhibition, % at 5.6 µM; 220,000 tested, 1.1% active; AID 1486, 2009;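 active = inhibition above a per-campaign cutoff, the mean inhibition of all tested compounds plus 3 SD, cut at about 27% in these data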
IEC-6 tox confirm – cytotoxic compounds in IEC-6 epithelial cells, confirmation, cytotoxicity control, cell-based, luminescence. IEC-6 rat intestinal epithelial viability. inhibition, % at 5 µM. 1,900 tested, 63% active. shares compounds with IEC-6 tox
Hits are given with their value; - = inactive; ? = inconclusive; . = not tested or not shown. An excerpt weighted towards active compounds, which were near 2.1% of everything screened. Cut-off read from the data, not from the text of the source, unless noted: active = inhibition above about 22%; inactive = the rest.

SMILES | Ba/F3 V617F tox | bCat nuc transl | IEC-6 tox | KLF5 inh | MT stabilize HCS | BaF3 tox | IEC-6 tox confirm
CNC[C@@H](Cc1ccccc1)NC[C@@H](CC1CCCCC1)NCCCc1ccccc1 | . | . | 102 | - | . | . | 71
CCCCNc1cc(C)nc(NCc2ccccc2)n1 | 49.5 | - | 23.3 | - | 10.4 | 45.4 | -
Cc1oc2c(c1C(=O)NCc1cccnc1)C(=O)c1ccccc1C2=O | 94 | ? | 102 | - | - | 101 | 105
Cc1ccc(-n2c(Cl)c(Cl)nc(Cl)c2=O)cc1 | 96 | - | 41 | - | - | 58 | 40
CCC(=O)N1CCN(c2ccc(Cl)cc2NC(=O)c2cccc([N+](=O)[O-])c2)CC1 | - | - | - | - | - | - | .
c1cc2c(cc1Nc1nc(-c3ccc4c(c3)OCO4)cs1)OCCO2 | - | - | - | - | - | - | .
c1ccc(CNc2ncnc3c2cnn3Cc2ccccc2)cc1 | 27 | - | 27 | - | 44 | 33 | 35
CN1C(=O)CC(c2ccco2)Sc2ccccc21 (centres undefined) | - | - | - | - | - | - | .
CCOc1cc(/C=C2\SC(=Nc3ccc(CC)cc3)NC2=O)ccc1OCC(=O)O | . | . | - | - | . | . | .
Cn1c2ccccc2c2cc([N+](=O)[O-])ccc21 | - | - | - | - | . | - | .
COc1ccc(NS(=O)(=O)c2cc(NC(=O)c3cnc(C)cn3)ccc2N2CCCC2)cc1 | - | . | - | - | - | - | .
CC(NC(=O)CN1CCCC1)c1ccccc1 (centres undefined) | . | . | - | - | . | . | .
Cc1ccc(S(=O)(=O)Nc2cccc3cccnc23)cc1 | - | . | 32.1 | - | - | - | 100.2
Cc1ccc2nc(C)c(CN3CCN(c4ccc([N+](=O)[O-])cc4Cl)CC3)n2c1 | . | . | 26.4 | - | . | . | 47.3
Oc1ccccc1-c1csc(-c2ccccc2)n1 | - | - | - | - | - | - | .
CCOc1ccc(/C=C/C(O)=C2/C(=O)NC3(C)CC2c2ccccc2O3)cc1OC (centres undefined) | - | . | - | - | - | - | .
O=C(Nc1ccc(Cl)c(Cl)c1)Nc1ccon1 | . | . | 74 | - | . | . | 58
Cc1cccc(CS(=O)(=O)c2ncc(Cl)c(C(=O)NCc3ccc4c(c3)OCO4)n2)c1 | . | . | 31 | - | . | . | 33
CCOC(=O)Nc1ccc2nc(N3CCCCCC3)sc2c1 | 78 | 84 | 67 | - | . | 67 | 60
Cc1cc(S(=O)(=O)n2[nH]c(=O)c(CCO)c2C)c(Cl)cc1Cl | . | . | - | - | . | . | .
c1ccc(C2Nc3cccc4cccc(c34)N2)cc1 | . | . | - | - | . | . | .
O=C(CSCC(=O)NC1CC1)Nc1ccc2ccccc2c1 | - | - | - | - | - | - | .
CC(=O)N1CCc2c(sc(NC(=O)c3ccc([N+](=O)[O-])o3)c2C#N)C1 | - | - | 61 | - | - | 32 | 63
CCC(=O)NC(c1ccc(C)cc1)c1ccc2cccnc2c1O (centres undefined) | . | . | 61 | 73 | . | . | 82
Cc1ccc(NC(=O)/C=C/c2ccc3c(c2)OCO3)cc1S(=O)(=O)N1CCOCC1 | - | - | - | - | - | - | .
Cc1c(NCc2ccncc2)cccc1C(=O)O | . | . | - | - | . | . | .
COC(/C(=N/O)c1ccc(Cl)cc1)c1ccccc1 (centres undefined) | . | . | 28 | - | . | . | -
Cc1cccc(OCC(=O)Nc2cc(C)c(C)cc2O)c1 | - | - | - | - | - | - | .
COCCN(C(=O)Nc1ccccc1OC)c1nc2ccccc2s1 | . | . | 45.1 | - | . | . | 31.3
